Assay results from ChEMBL document CHEMBL1140407, “Design and synthesis of tricyclic corticotropin-releasing factor-1 antagonists” (J Med Chem, 2005).

Key:
[1] = target: T1, Corticotropin-releasing factor receptor 1 (Homo sapiens, UniProt P34998); assay: Binding affinity for human corticotropin releasing factor receptor 1 expressed in LtK- cells using [125I]sauvagine; type: cell-based
T1 sequence (P34998 whole entry): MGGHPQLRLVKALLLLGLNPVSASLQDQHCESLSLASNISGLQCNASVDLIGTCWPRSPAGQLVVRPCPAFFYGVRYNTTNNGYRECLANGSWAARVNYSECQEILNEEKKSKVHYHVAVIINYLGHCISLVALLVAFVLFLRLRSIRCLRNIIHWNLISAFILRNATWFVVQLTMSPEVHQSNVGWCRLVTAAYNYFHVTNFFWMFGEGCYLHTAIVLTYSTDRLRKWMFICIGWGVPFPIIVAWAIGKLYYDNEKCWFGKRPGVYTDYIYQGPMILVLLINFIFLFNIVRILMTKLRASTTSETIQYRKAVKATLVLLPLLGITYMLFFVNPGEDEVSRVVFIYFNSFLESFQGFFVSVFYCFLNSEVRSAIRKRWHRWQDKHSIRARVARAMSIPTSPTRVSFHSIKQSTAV
How it was run: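 Buffer: DPBS with 10 mM MgCl2 and 2 mM EGTA, pH 7.4. Competitor 10 pM to 1 µM, run in duplicate, 2 h at room temperature. Bound ligand separated by vacuum filtration and counted by gamma counter. Nonspecific binding taken with excess unlabeled sauvagine. Ki from nonlinear curve fitting.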

Rattus norvegicus = species on record: Rattus norvegicus; assay: In vitro Inhibition of CRF-stimulated ACTH release in rat anterior pituitary cells, upon 9 min incubation at 37 degree C; type: functional, cell-based; conditions: Pituitary gland cell, 4 h, in the assay text read “4 h incubation” for “9 min incubation”
How it was run: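 Pituitaries from 7-week-old female Sprague Dawley rats digested with collagenase (1.5 h, 37 °C), then neuraminidase (9 min, 37 °C). Cells cultured 2-3 days in 3% FCS/BBM-T at 40,000 cells/well. Antagonist (1 pM to 1 µM) added with 0.5 nM r/hCRF in BBM-T for 4 h at 37 °C. Medium ACTH measured by RIA.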

[2] = target: T1, Corticotropin-releasing factor receptor 1; assay: In vitro inhibition of CRF-stimulated cAMP production in cell membranes expressing human CRF1 receptor; type: functional, cell-based; conditions: in the assay text read “whole cells” for “cell membranes”
How it was run: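 Live whole L-hCRF1 cells (LtK- cells expressing human CRF1 receptor) were plated at 100 000 cells/well the day before and washed with DPBS. Buffer was DMEM without phenol red with 1 mM IBMX. CRF plus antagonist at various concentrations were added for 30 min at 37 °C in 5% CO2. Total cAMP was read by chemiluminescent immunoassay and IC50 was obtained by nonlinear curve fitting.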

| Structure (SMILES) | Ki [1] [nM] | also measured |
| --- | --- | --- |
| CCCC(CCC)N1CCn2nc(-c3ccc(Cl)cc3Cl)c3nc(C)cc1c32 | 5.01 |  |
| CC[C@H]1Cn2nc(-c3ccc(Cl)cc3C)c3nc(C)cc(c32)N1CC1CC1 | 7.94 |  |
| CC[C@H]1Cn2nc(-c3ccc(Cl)cc3C(F)(F)F)c3nc(C)cc(c32)N1CC1CC1 | 20 |  |
| CC[C@H]1Cn2nc(-c3ccc(C(F)(F)F)cc3Cl)c3nc(C)cc(c32)N1CC1CC1 | 3.98 |  |
| CC[C@H]1Cn2nc(-c3ccc(C)cc3Cl)c3nc(C)cc(c32)N1CC1CC1 | 6.31 |  |
| CC[C@H]1Cn2nc(-c3ccc(Cl)cc3Cl)c3nc(C)cc(c32)N1CC(C)C | 15.8 |  |
| CC[C@H]1Cn2nc(-c3ccc(Cl)cc3Cl)c3nc(C)cc(c32)N1CC | 63.1 |  |
| CCCCC(CCCC)N1CCn2nc(-c3ccc(Cl)cc3Cl)c3nc(C)cc1c32 | 5.01 |  |
| Cc1cc2c3c(n1)c(-c1ccc(Cl)cc1Cl)nn3C[C@H](C)N2CC1CC1 | 7.94 |  |
| CC[C@H]1Cn2nc(-c3ccc(OC)cc3C)c3nc(C)cc(c32)N1CC1CC1 | 10 |  |
| CC[C@@H]1Cn2nc(-c3ccc(Cl)cc3Cl)c3nc(C)cc(c32)N1CC1CC1 | 126 |  |
| CC[C@H]1Cn2nc(-c3ccc(C(=O)OC)cc3Cl)c3nc(C)cc(c32)N1CC1CC1 | 158 |  |
| CC[C@H]1Cn2nc(-c3ccc(Cl)cc3Cl)c3nc(C)cc(c32)N1CCOC | 50.1 |  |
| CC[C@H]1Cn2nc(-c3ccc(Cl)cc3Cl)c3nc(C)cc(c32)N1 | 794 |  |
| CC[C@H]1Cn2nc(-c3ccc(C(C)C)cc3C(F)(F)F)c3nc(C)cc(c32)N1CC1CC1 | 7.94 |  |
| CC[C@H]1Cn2nc(-c3ccc(OC)cc3Cl)c3nc(C)cc(c32)N1CC1CC1 | 3.98 |  |
| CC[C@H]1Cn2nc(-c3ccc(F)cc3Cl)c3nc(C)cc(c32)N1CC1CC1 | 12.6 |  |
| CCCCN1c2cc(C)nc3c(-c4ccc(Cl)cc4Cl)nn(c23)C[C@@H]1CC | 6.31 |  |
| Cc1cc2c3c(n1)c(-c1ccc(Cl)cc1Cl)nn3CCN2C1CCCCC1 | 158 |  |

| Structure (SMILES) | Ki [1] [nM] | also measured |
| --- | --- | --- |
| CCCN1c2cc(C)nc3c(-c4ccc(Cl)cc4Cl)nn(c23)C[C@@H]1CC | 31.6 |  |
| Cc1cc2c3c(n1)c(-c1ccc(Cl)cc1Cl)nn3CCN2C(C)C | 79.4 |  |
| Cc1cc2c3c(n1)c(-c1ccc(Cl)cc1Cl)nn3C[C@H](c1ccccc1)N2CC1CC1 | 10 |  |
| CC[C@H]1Cn2nc(-c3ccc(Cl)cc3Cl)c3nc(C)cc(c32)N1Cc1ccccc1 | 158 |  |
| CC[C@H]1Cn2nc(-c3ccc(Cl)cc3OC)c3nc(C)cc(c32)N1CC1CC1 | 25.1 |  |
| CC[C@H]1Cn2nc(-c3ccc(C(F)(F)F)cc3C(F)(F)F)c3nc(C)cc(c32)N1CC1CC1 | 7.94 |  |
| Cc1cc2c3c(n1)c(-c1ccc(Cl)cc1Cl)nn3CCN2CC1CC1 | 79.4 |  |
| Cc1cc2c3c(n1)c(-c1ccc(Cl)cc1Cl)nn3CCN2CC(C)C | 398 |  |
| Cc1cc2c3c(n1)c(-c1ccc(Cl)cc1Cl)nn3C[C@H](C(C)C)N2CC1CC1 | 5.01 |  |
| CC[C@H]1Cn2nc(-c3ccc(OC)cc3C(F)(F)F)c3nc(C)cc(c32)N1CC1CC1 | 7.94 |  |
| CCC[C@H]1Cn2nc(-c3ccc(Cl)cc3Cl)c3nc(C)cc(c32)N1CC1CC1 | 3.98 |  |
| CC[C@H]1Cn2nc(-c3ccc(Cl)cc3Cl)c3nc(C)cc(c32)N1CC1CCC1 | 20 |  |
| CC[C@H]1Cn2nc(-c3ccc(Cl)cc3F)c3nc(C)cc(c32)N1CC1CC1 | 50.1 |  |
| CC[C@H]1Cn2nc(-c3ccc(Cl)cc3Cl)c3nc(C)cc(c32)N1CC1CC1 |  | IC50 (Rattus norvegicus): 126 nM; IC50 [2]: 79.4 nM |
| CC[C@H]1Cn2nc(-c3ccc(C)cc3C)c3nc(C)cc(c32)N1CC1CC1 | 12.6 |  |
| CCC(CC)N1CCn2nc(-c3ccc(Cl)cc3Cl)c3nc(C)cc1c32 | 3.98 |  |
| CCC(COC)N1CCn2nc(-c3ccc(Cl)cc3Cl)c3nc(C)cc1c32 (centres undefined) | 63.1 |  |
| CCCN(CC1CC1)c1cc(C)nc2c(-c3ccc(Cl)cc3Cl)nn(C)c12 | 1.58 |  |
| CCCCN(CC)c1nc(C)nc2c1c(C)c(C)n2-c1c(C)cc(C)cc1C [ANTALARMIN] | 2.51 |  |
